From ChEMBL document CHEMBL2169768, “Synthesis and preliminary biological profile of new NO-donor tolbutamide analogues” (Bioorg Med Chem Lett, 2012)
The source made the active and inactive calls. No cut-off for these calls is given here.

Experiments:
[1] = Induction of NO release in phosphate buffered saline of pH 7.4 after 1 hr by Griess assay in presence of 0.5 mM L-cysteine; assay type: physicochemical; settings: buffer, pH 7.4, 1 h
Aorta [2] = assay: Vasodilatory activity in Wistar rat thoracic aorta assessed as relaxation of L-phenylephrine-induced contraction after 120 mins; assay type: functional, tissue-based; settings: for EC50: 2 h
[3] = Induction of nitrite production in rat INS-1E cells assessed per well at 200 uM after 2 hrs by Griess method in presence of 2 mM glucose; assay type: functional
INS-1E [4] = assay: Induction of glucose-stimulated insulin release from rat INS-1E cells at 200 uM after 1 hr by coated charcoal immunoassay in presence of up to 4 mM glucose; assay type: functional, cell-based
Summary of the method: (§1)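 INS-1E cells at passages 54–65 were kept in RPMI 1640 with 10% heat-inactivated FCS, pyruvate, 2-mercaptoethanol, glutamine and HEPES, and were seeded at 4 x 10^4 cells/cm2. After 48 h they were preincubated 1 h at 37 °C in KRBH with 0.5% BSA and 1 or 2 mM glucose. They were then exposed 1 h at 37 °C to glucose ± compound (100 or 200 µM). Secreted insulin was measured by RIA against a rat insulin standard. Data are mean ± SEM.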

[5] = Antiaggregatory activity in human platelet-rich plasma assessed as inhibition of collagen-induced aggregation pretreated 10 mins before addition of stimulus measured after 10 mins in presence of 50 uM ODQ; assay type: functional
Aorta [6] = assay: Vasodilatory activity in Wistar rat thoracic aorta assessed as relaxation of L-phenylephrine-induced contraction after 120 mins in presence of 1 uM sGC inhibitor ODQ; assay type: functional, tissue-based; settings: for EC50: 2 h
[7] = Induction of glucose-stimulated insulin release from rat INS-1E cells at 200 uM after 1 hr by coated charcoal immunoassay in presence of 11 mM glucose; assay type: functional; summary of the method: as §1
[8] = Induction of glucose-stimulated insulin release from rat INS-1E cells at 200 uM after 1 hr by coated charcoal immunoassay in presence of 2 mM glucose relative to control; assay type: functional; summary of the method: as §1
[9] = Antiaggregatory activity in human platelet-rich plasma assessed as inhibition of collagen-induced aggregation at 300 uM pretreated 10 mins before addition of stimulus measured after 10 mins; assay type: functional
Summary of the method: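 Collagen-triggered aggregation in human platelet-rich plasma, by a method described in earlier work. Inhibition is taken relative to control samples. IC50 is obtained by nonlinear regression where it can be calculated. Otherwise percent inhibition is reported at the top concentration tried, 300 µM.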

[10] = Induction of NO release in phosphate buffered saline of pH 7.4 after 1 hr by Griess assay in presence of 5 mM L-cysteine; assay type: physicochemical; settings: buffer, pH 7.4, 1 h
[11] = Induction of glucose-stimulated insulin release from rat INS-1E cells at 200 uM after 1 hr by coated charcoal immunoassay in presence of 5.6 mM glucose; assay type: functional; summary of the method: as §1
[12] = (§2) Induction of glucose-stimulated insulin release from rat INS-1E cells at 200 uM after 1 hr by coated charcoal immunoassay in presence of 2 mM glucose; assay type: functional; summary of the method: as §1
[13] = Induction of glucose-stimulated insulin release from rat INS-1E cells at 100 uM after 1 hr by coated charcoal immunoassay in presence of 2 mM glucose relative to control; assay type: functional; summary of the method: as §1
INS-1E [14] = assay: as §2; assay type: functional; summary of the method: as §1
liver (rat) = assay: Induction of nitric oxide release from Wistar rat liver homogenate at 200 uM after 45 mins by Griess method

EC50 (Aorta [6])	EC50 (Aorta [2])	Activity [10]	SMILES	Activity (Aorta [2])	Activity [3]	Activity (INS-1E [4])	Activity [8]	inhibition at 300 µM [9]	Activity [11]	Activity [12]	Activity [13]	Activity (INS-1E [14])	also measured
0.9 µM			CCCCNC(=O)NS(=O)(=O)c1ccc(OCc2no[n+]([O-])c2C#N)cc1	Dose-dependent effect	10.33 nmol	Active							Activity [1]: 27.7%; IC50 [5]: 209 µM
57 µM	0.74 µM	9.1%	CCCCNC(=O)NS(=O)(=O)c1ccc(OCc2no[n+]([O-])c2C(N)=O)cc1	Dose-dependent effect	3.47 nmol		1.94%	5.2%	4.19%	2.12%	1.46%		Activity [7]: 4.92%
			O=S(=O)(c1ccccc1)c1c(Oc2ccccc2)no[n+]1[O-]									inactive	
			O=[N+]([O-])OCC(COc1ccccc1)O[N+](=O)[O-] (stereo not drawn)									inactive	
			N#Cc1c(COc2ccccc2)no[n+]1[O-]									inactive	
0.22 µM	0.0024 µM		CCCCNC(=O)NS(=O)(=O)c1ccc(Oc2no[n+]([O-])c2S(=O)(=O)c2ccccc2)cc1	Dose-dependent effect	22.68 nmol	Active	4.33%				3.06%		Activity [1]: 32.1%; IC50 [5]: 34 µM
			NC(=O)c1c(COc2ccccc2)no[n+]1[O-]									inactive	
61 µM	0.9 µM	4.3%	CCCCNC(=O)NS(=O)(=O)c1ccc(OCC(CO[N+](=O)[O-])O[N+](=O)[O-])cc1 (stereo not drawn)	Dose-dependent effect	5.65 nmol	Active		5.6%	4.85%	2.6%			Activity (liver (rat)): Active
			[O-][n+]1onc(COc2ccccc2)c1-c1ccccc1									inactive	
> 100 µM	2.4 µM	< 1%	CCCCNC(=O)NS(=O)(=O)c1ccc(OCc2no[n+]([O-])c2-c2ccccc2)cc1	Dose-dependent effect	7.03 nmol	Active	2.41%	13%			1.83%		
			CCCCNC(=O)NS(=O)(=O)c1ccc(C)cc1 [TOLBUTAMIDE]	Dose-dependent effect	3.2 nmol	Active	2.97%	6.4%	4.98%	2.76%	2.22%		Activity [7]: 5.45%; Activity (Aorta [6]): inactive
> 100 µM	1.6 µM	< 1%	CCCCNC(=O)NS(=O)(=O)c1ccc(OCCCO[N+](=O)[O-])cc1	Dose-dependent effect	3.88 nmol		2.38%	1.1%	4.62%	2.18%	1.86%		Activity [7]: 5.79%; Activity (liver (rat)): Active
			O=[N+]([O-])OCCCOc1ccccc1									inactive	
